Screening results (PubChem)
Rows were chosen to be rich in hits. Some 4.7% of all compounds tested hit in one or more screens of this group.
697 NFkB inh = lowers PMA/ionomycin-induced NF-kB signal in 697 B cells | 697 B-cell NF-kB luciferase reporter, 16 h | inhibition, % at 4 µM | 330,000 tested, 0.33% active | AID 435022; in the data active = inhibition above about 35%
IMP-1 inh-1 = blocks Pseudomonas aeruginosa IMP-1 metallo-beta-lactamase. purified IMP-1, nitrocefin hydrolysis, epi-absorbance fluorescence. 290,000 tested, 0.45% active. inhibition, % at 5.6 µM. AID 1556;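 active = inhibition above the mean plus 3 SD of all compounds in the same screening run, cut at about 4.5% in these data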;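 also: 0% = IMP-1 with DMSO and 100% = DMSO wells lacking enzyme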
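Test system: recombinant IMP-1 enzyme, purified / Medium: HEPES buffer pH 7.1 with ZnSO4 and Brij 35 / Doses: single dose, 5.6 µM / Times: 25 °C, 15 min preincubation, 25 min reaction / Detection: Epi-absorbance via hydrolysed-nitrocefin quenching of white-plate fluorescence, 480/530 nm, EDTA stop / Evaluation: percent inhibition from optical density relative to buffer-blank wells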
aSyn 5UTR inh = MLPCN primary screen, SNCA 5' untranslated region; alpha-synuclein 5'UTR reporter, inhibitor activity; inhibition, % (tested at 7.5 µM); 300,000 tested, 0.82% active; in the data active = inhibition above about 60%;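 also: H4 neuroglioblastoma cells stably carrying SNCA 5'UTR luciferase fusion; 0% = DMSO wells and 100% = positive control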
VIM-2 inhibitor = blocks Pseudomonas aeruginosa VIM-2 metallo-beta-lactamase; purified VIM-2, nitrocefin hydrolysis, epi-absorbance fluorescence; inhibition, % at 5.6 µM; 290,000 tested, 0.89% active; AID 1527;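 active = inhibition above the mean of all tested compounds plus 3 SD, cutoff set per screening run, cut at about 7.5% in these data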;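 also: red hydrolysis product quenches plate fluorescence so inhibitors raise well fluorescence; 0% = enzyme with DMSO and 100% = DMSO without enzyme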
Mdm2-MdmX inh = human Mdm2/MdmX binding inhibition; O15151+Q00987; SaOS-2 split-luciferase Mdm2/MdmX complementation, luminescence; inhibition, % at 8 µM; 330,000 tested, 3% active; AID 485346;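 active = inhibition of at least 50% at 8 µM in the primary screen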
Jurkat NFkB inh = lowers PMA/ionomycin-induced NF-kB signal in Jurkat cells | PMA/ionomycin-induced NF-kB luciferase reporter, luminescence | inhibition, % at 4 µM | 330,000 tested, 0.53% active; in the data active = inhibition above about 50%
IMP-1 inh-2 = selectivity counter-screen for VIM-2 inhibitors: IMP-1 metallo-beta-lactamase inhibitors. shares compounds with VIM-2 inhibitor. purified IMP-1, nitrocefin hydrolysis, epi-absorbance fluorescence. inhibition, % at 5.6 µM. 1,300 tested, under 10 active. AID 1856; call rule not given here;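 also: 0% = enzyme with vehicle and 100% = vehicle without enzyme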
VIM-2 FRET ctr = VIM-2 FRET inhibition, artifact counter-screen. shares compounds with VIM-2 inhibitor. purified VIM-2, CCF2 FRET substrate hydrolysis. 1,300 tested, 23% active. inhibition, % at 5.6 µM;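 active = inhibition above the mean of all tested compounds plus 3 SD, cut at about 19% in these data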;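 also: 0% = VIM-2 plus DMSO and 100% = no enzyme wells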
TEM-1 counter = blocks E. coli TEM-1 beta-lactamase in VIM-2 selectivity screen; Purified TEM-1, nitrocefin hydrolysis, epi-absorbance fluorescence; inhibition, % at 5.6 µM; 1,300 tested, 3% active; shares compounds with VIM-2 inhibitor;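 active = inhibition above that campaign's mean inhibition plus 3 SD, cut at about 0.46% in these data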;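 also: 0% = TEM-1 with DMSO and 100% = TEM-1 with 100 µM potassium clavulanate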
Target sequence (P62593 whole entry, looked up): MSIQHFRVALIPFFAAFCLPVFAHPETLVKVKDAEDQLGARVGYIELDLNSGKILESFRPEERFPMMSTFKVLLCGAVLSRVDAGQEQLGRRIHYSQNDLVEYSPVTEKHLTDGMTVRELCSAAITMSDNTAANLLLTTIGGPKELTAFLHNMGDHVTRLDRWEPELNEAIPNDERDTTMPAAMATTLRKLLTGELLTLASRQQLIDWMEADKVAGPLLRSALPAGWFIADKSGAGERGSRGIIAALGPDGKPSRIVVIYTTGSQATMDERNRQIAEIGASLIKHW
VIM-2 confirm 2 = confirmation of P. aeruginosa VIM-2 metallo-beta-lactamase inhibitors. inhibition, % at 5.6 µM. shares compounds with VIM-2 inhibitor. 1,300 tested, 96% active. purified VIM-2, nitrocefin hydrolysis, epi-absorbance. AID 2187;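 active = inhibition of the VIM-2 beta-lactamase enzyme above about 11% from the earlier first-round screen, limit read from the data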;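 also: 0% = VIM-2 with DMSO and 100% = buffer wells without enzyme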
Active calls of the source: *; x = no result given.

SMILES	697 NFkB inh	IMP-1 inh-1	aSyn 5UTR inh	VIM-2 inhibitor	Mdm2-MdmX inh	Jurkat NFkB inh	IMP-1 inh-2	VIM-2 FRET ctr	TEM-1 counter	VIM-2 confirm 2
O=C(CSc1ccc(-c2nc3ccccc3[nH]2)cn1)Nc1ccc(S(=O)(=O)N2CCCC2)cc1	-44	-3	18	-1	-7	-19	x	x	x	x
O=C(NCc1cccc(OC(F)(F)F)c1)c1cccc2c1C(=O)c1ccc(-c3ccc(F)cc3OCc3ccccc3)cc1S2(=O)=O	-32	x	x	x	-16	-8	x	x	x	x
CCC(CO)Nc1ccc(-c2n[nH]c(=O)c3ccccc23)cc1[N+](=O)[O-] (stereo unspecified)	20	-2	25	22*	16	5	-4	-4	-8	32*
Cn1nc(-c2ccc(N3CCOCC3)c(NC(=O)COc3ccccc3)c2)c2ccccc2c1=O	x	0	x	-2	x	x	x	x	x	x
Cc1ccc(S(=O)(=O)N(C)c2ccc(OC(C)C(=O)N(C)c3ccccc3)cc2)cc1 (stereo unspecified)	0	x	x	x	18	5	x	x	x	x
Cc1nn2c(-c3ccco3)nnc2c2ccccc12	-7	0	-57	13*	8	-3	-2	-2	-4	27*
O=[N+]([O-])c1nn(-c2ccc3c(c2)OCCO3)n(O)c1=NC1CCN(Cc2ccccc2)CC1	-54	-1	-11	-2	10	-6	x	x	x	x
COc1ccccc1C(=O)N/C(=C\c1cn(C)c2ccccc12)C(=O)NCCCn1ccnc1	1	-1	4	-2	9	11	x	x	x	x
Cc1cccc(CC(=O)Nc2cc(C)c3c(=O)oc4ccccc4c3n2)c1	21	-5	23	-1	38	-3	x	x	x	x
O=C1c2ccccc2C(=O)N1c1cccc2cccnc12	7	-3	10	14*	18	11	-3	-1	-3	3
CC(C)CCn1c(=O)c2sccc2n2c(CCCC(=O)N3CCC(N4CCCCC4)CC3)nnc12	9	-3	0	13*	31	-12	-2	2	-2	17*
Cc1ccc(-n2c(-c3nn(C)c(C)c3Cl)n[nH]c2=S)cc1	-7	-4	7	19*	-3	1	-4	54*	-8	36*
O=C(Nc1ccccc1Oc1ccccc1)c1cccs1	-16	-2	3	-2	6	-25	x	x	x	x
CCCc1[nH][nH]c(=O)c1C(c1ccc(Cl)cc1)C(C#N)C#N (stereo unspecified)	9	-3	11	12*	17	21	-4	15	-6	0
NC(=O)c1ccc(Cl)c2ccccc12	-16	15*	-2	-1	-7	-45	x	x	x	x
COc1cnc(-c2ccccn2)nc1Oc1cccc(C(F)(F)F)c1	-25	-5	-3	45*	19	-6	-5	-29	-5	60*
CCOc1ccc(NC(=O)CSc2nnc(NC(=O)C3CC3)s2)cc1	19	-3	17	-2	13	3	x	x	x	x
CN(C)CCCNC(=O)c1ccccn1	7	-2	11	-5	-11	5	x	x	x	x
CN(C)CCCN(C(=O)c1sc2ccccc2c1Cl)c1nc2ccc(F)cc2s1	-73	-2	-99	0	-16	-55	x	x	x	x
COc1cc(CN2CCCC(C(=O)N3CCc4ccccc4C3)C2)cc(OC)c1OC (stereo unspecified)	12	1	31	-2	23	14	x	x	x	x
O=C(CN1C(=O)NC2(CCc3ccccc32)C1=O)c1ccc(Br)s1 (stereo unspecified)	6	x	x	x	-10	6	x	x	x	x
C=CCN1C(=O)N(c2ccc(F)cc2)C(=O)C1CC(=O)Nc1ccc(Cl)cc1 (stereo unspecified)	-1	-2	15	-1	18	5	x	x	x	x
Cc1cc(C)cc(OCC(=O)OC/C(O)=C(\C#N)c2nc3ccccc3[nH]2)c1	6	1	-41	14*	20	35	-3	-8	-4	5
C=CC[C@H](CC(=O)N(CCO)Cc1ccccc1)C(=O)N[C@H](COC(=O)[C@@H](CC=C)Cc1ccc(F)cc1)C(C)(C)C	-32	x	x	x	22	7	x	x	x	x
CCOc1cccc(C(=O)NC(=S)Nc2ccc(N3CCN(CC)CC3)cc2)c1	-26	-1	-80	45*	0	-14	-4	-4	-8	77*
SMILES	697 NFkB inh	IMP-1 inh-1	aSyn 5UTR inh	VIM-2 inhibitor	Mdm2-MdmX inh	Jurkat NFkB inh	IMP-1 inh-2	VIM-2 FRET ctr	TEM-1 counter	VIM-2 confirm 2
CCc1cc(=O)oc2cc(C)cc(OC(C)C(=O)NCCCn3ccnc3)c12 (stereo unspecified)	2	-3	-15	36*	9	-3	-3	-9	-4	49*
CCN1CCN(C(=O)CSc2nc3c(c(=O)n(C)c(=O)n3C)n2C)CC1	12	-1	-1	76*	5	-22	-2	2	-4	85*
Cc1ccc2c(c1)c1nc3ccccc3nc1n2C	-55	1	-90	14*	-2	-58	-1	1	-4	16*
CCCCc1n[nH]c(=S)n1Cc1ccc(C)cc1	-5	-1	21	23*	14	-6	-2	37*	-3	26*
Cc1ccc(C)c(NC(=O)CN2C(=O)NC(C)(c3ccc4c(c3)OCCO4)C2=O)c1 (stereo unspecified)	16	x	x	x	3	-4	x	x	x	x
CNC(=S)Nc1cccc(-c2cnc3ccccc3n2)c1	-70	-5	-144	14*	-13	-91	-2	-22	-9	9.1*
CCOc1ccc(N(CC(=O)NC(C)(C)C)C(=O)c2ccco2)cc1	-2	-3	-1	-4	-14	7	x	x	x	x
COc1ccc(-c2nn(C)c(=O)c3ccccc23)cc1CNS(C)(=O)=O	29	-1	14	8.5*	42	-1	x	x	x	x
Cc1cc(Nc2ccc(C)c(Br)c2)n2nc(C)nc2n1	11	-4	19	14*	16	1	-4	-2	-7	28*
CCOC(=O)N1CCC(Nc2ccc3nnc(-c4ccccc4)n3n2)CC1	12	-4	11	15*	46	-8	-3	0	-3	24*
S=c1[nH]nc(C2CC2)n1Cc1ccco1	14	2	-7	25*	-6	2	-3	56*	-7	36*
CCCN1CCN(S(=O)(=O)c2ccc3c(c2)CCC(=O)N3)CC1	7	x	x	x	-7	1	x	x	x	x
CC(C)Cc1cc(-c2ccco2)c(C#N)c(N)n1	2	-5	70*	-2	8	9	x	x	x	x
